Compound activity deposited in PubChem BioAssay by several laboratories.
DAGLB inh = DAGLB lipase inhibitors, primary screen, biochemical, fluorescence, HTS. Diacylglycerol lipase-beta (Homo sapiens), Q8NCG7. HEK293T DAGLB membrane lysate, EnzChek fluorogenic substrate. inhibition, % at 5.17 µM. hit rate 0.059% among 340,000. AID 504411, 2011; in the data active = inhibition above about 34%
NRP1-CendR mod = modulators of CendR peptide binding to NRP-1, primary screen, biochemical, fluorescence polarization, uHTS; Neuropilin-1 (Homo sapiens), O14786; FAM-RPARPAR peptide binding to NRP-1; inhibition, % at 25 µM; hit rate 0.85% among 360,000; AID 602438, 2012;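 active = inhibition or corrected inhibition above about 18%, plus a signal ratio from 0.5 to 1.5, limit read from the data, passing the limit was not always enough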
UCH37 DUB inh = inhibitors of human UCH37 deubiquitinase, primary screen, biochemical, Ub-AMC cleavage, fluorescence. purified proteasome/UCH37. inhibition, % (no concentration beside the values). hit rate 0.33% among 330,000. AID 588478, 2011;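 active = mean inhibition over replicate wells above about 20%, limit read from the data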
Target sequence (Q9Y5K5 whole entry, looked up): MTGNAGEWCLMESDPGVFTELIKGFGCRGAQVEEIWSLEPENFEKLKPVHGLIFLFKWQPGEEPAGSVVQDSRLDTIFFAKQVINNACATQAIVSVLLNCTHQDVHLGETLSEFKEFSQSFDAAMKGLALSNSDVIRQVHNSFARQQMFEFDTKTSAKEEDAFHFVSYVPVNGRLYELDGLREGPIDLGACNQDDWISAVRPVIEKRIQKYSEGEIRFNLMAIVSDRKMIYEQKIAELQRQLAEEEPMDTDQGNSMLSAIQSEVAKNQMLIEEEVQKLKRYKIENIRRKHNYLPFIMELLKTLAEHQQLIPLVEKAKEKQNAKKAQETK
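assay system = human UCH37 enzyme supplied as purified proteasome complex | amount = proteasome at 0.15 nM in the dispensed enzyme solution | schedule = 30 min compound-proteasome preincubation then 25 min substrate reaction, room temperature | measured by = fluorescence, ex 355 nm, em 460 nm | benchmarks = no-proteasome wells (full inhibition) and compound-free wells (no inhibition)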
CTSL1 counter = Fasciola hepatica cathepsin L1 inhibitors, primary screen, counter-screen for PFM18AAP inhibitor project, biochemical, QFRET, fluorogenic peptide substrate; hit rate 0.49% among 300,000; AID 1906, 2009; inhibition, % at 5.96 µM; recombinant F. hepatica cathepsin L1, Z-Leu-Arg-MCA fluorescence;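 active = inhibition above the mean of all tested compounds plus 3 SD, set per screening campaign, cut at about 17% in these data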
MT1-MMP act inh = blockers of MT1-MMP proenzyme processing, primary screen, HT1080 RFP-PRO-GFP cells, GFP/RFP fluorescence; Matrix metalloproteinase-14 (Homo sapiens), P50281; GFP/RFP ratio fluorescence, overnight; percent of plate control window, DMSO zero; GFP/RFP ratio change, % at 20 µM; hit rate 0.061% among 360,000; AID 651647, 2012;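 active = GFP/RFP ratio change of at least 30% with cell ATP level not reduced by more than half and red fluorescence within 50% of control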
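Assay system: RFP-PRO-GFP reporter HT1080 cells; read-out basis: GFP/RFP fluorescence ratio; benchmarks: DMSO wells and RFP-L50D-GFP cells; doses: 20 µM single dose, 1% DMSO; schedule: overnight cell settling, then overnight compound exposure, 37 °C, 5% CO2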
Hits are given with their value; . = inactive; / = not tested or not shown; ! = not active in a repeat. Rows were chosen to be rich in hits. Some 1.5% of all compounds tested hit in one or more screens of this group.

SMILES	DAGLB inh	NRP1-CendR mod	UCH37 DUB inh	CTSL1 counter	MT1-MMP act inh
O=C(O)c1ccccc1C=NNc1nc(N2CCCCC2)nc(N2CCCCC2)n1	/	/	.	/	/
CC(C)n1c(O)c(N=NC(=O)CNC(=O)Cc2ccc(Cl)cc2)c2ccccc21	.	21	/	.	.
COc1ccc(-c2nc(-c3ccccn3)ncc2S(C)(=O)=O)cc1	.	.	.	.	.
CCN(C(=O)COc1ccc(C(C)=O)cc1)c1cccc2ccccc12	.	36	.	/	.
COc1cc(C=NNC(=O)c2cccnc2)ccc1OCC(=O)Nc1ccccc1Cl	/	/	.	/	/
CCCCCCCN1C(Nc2ccccc2)=NC[C@@H]1Cc1ccccc1	.	26	.	.	.
CCCCN(CCCC)c1ccc(C(=O)c2ccccc2C(=O)O)c(O)c1	.	.	.	.	.
COc1ccc(C=NOCc2ccc(Br)cc2)c(OC)c1	/	/	.	/	/
CCOC(=O)C(=NNC(=O)c1ccccc1)c1ccccc1	/	/	.	/	/
C=CCn1c(=C2C(=O)NN=C2C)sc(=C2Sc3ccccc3N2CC)c1=O	/	/	.	/	/
CCN1C(=NCCc2ccccn2)N[C@@H](c2cccc(C(F)(F)F)c2)C(C(=O)OC)=C1C	.	21	.	/	.
CCCCC#Cc1cncc(C(=O)N/N=C/c2cccc(OC)c2)c1	.	37.5	/	.	.
COc1ccc(S(=O)(=O)N(CC(=O)NN=Cc2cccs2)c2cc(C)cc(C)c2)cc1OC	/	/	.	/	/
O=C(N/N=C/C=C/c1ccco1)c1cnccn1	/	.	/	.	.
Cc1noc(C)c1C(=O)Nc1ccc(F)cc1	.	41	.	.	.
O=C(NN=Cc1ccc(-c2cccc([N+](=O)[O-])c2)o1)[C@H]1C[C@@H]1c1ccccc1	/	/	.	/	/
CN1CCN(CCCNC(=O)C2CCN(c3nnc(-n4cccc4)s3)CC2)CC1	.	.	.	.	.
C#CCOCCOCCOCCNc1nc(N2CCN(C(=O)CCCCCCCCCCNC(=O)[C@H](CO)n3cc(CCCSC)nn3)CC2)nc(N2CCN(C(=O)CCCCCCCCCCNC(=O)[C@H](CCCCN)n3cc(CCO)nn3)CC2)n1	.	.	.	/	.
COc1ccc2c(c1)[nH]c1c(=O)n(CCCN3CCOCC3)cnc12	.	.	.	.	.
O=C(NNC(=O)c1csc(N2CCOCC2)n1)c1ccc(=O)[nH]c1	.	25	.	/	.
COc1cccc(/C=C/C(=O)OCC(=O)c2ccc(Br)cc2)c1	.	18	/	/	.
CCOC1=C2[C@@H](CN(S(=O)(=O)c3ccccc3C)[C@H]2c2ccc(Cl)cc2)[C@H]2C(=O)N(c3ccccc3)C(=O)[C@H]2C1	/	22	/	/	.
COc1ccc(C(C)=O)cc1COC(=O)CCNS(=O)(=O)c1ccc(C(C)=O)cc1	.	44	.	.	.
CC1=C(C)/C(=N/OC(=O)c2cccc([N+](=O)[O-])c2)C=CC1=O	.	.	/	17	.
O=C(O)c1cc(-c2ccc(C=NNc3ccc([N+](=O)[O-])cn3)o2)ccc1Cl	/	/	.	/	/
SMILES	DAGLB inh	NRP1-CendR mod	UCH37 DUB inh	CTSL1 counter	MT1-MMP act inh
CC(=O)c1ccc(N2CCN(C(=O)/C=C/c3ccc(S(=O)(=O)N4CCOCC4)cc3)CC2)cc1	.	25.6	.	.	.
CCCCCCCCCCOC(=O)Cn1c(COc2ccccc2)[n+](C)c2ccccc21	.	.	/	.	.
COC(=O)CCC/C=C1/SCC(NC(=O)c2ccccc2)C1O (stereo not drawn)	.	.	.	48	.
C[n+]1cccc2c(Br)ccc([O-])c21	.	26	.	.	.
CC(=NNC(=O)c1ccc(Cl)c(Cl)c1)c1ccc(Br)s1	/	/	.	/	/
CCn1c(=O)n(CC)c2cc(N3CCCC3)c(NC(=O)c3ccccc3C)cc21	.	27	.	.	.
Cc1ccc2oc(=O)n(CCOc3ccccc3C)c2c1	.	38	.	.	.
CN(C)CC/C=C1/c2ccccc2Sc2ccc(Cl)cc21	.	27!	.	.	.
O=C(CCCC(=O)OCC(=O)c1cccs1)Nc1ccc(Oc2ccccc2)cc1	.	23	.	.	.
O=C(CSc1cccc[n+]1[O-])Nc1cc(S(=O)(=O)N2CCOCC2)ccc1N1CCOCC1	.	28	.	.	.
CCN1CCN(C(=S)NC(=O)c2cccc(Br)c2)CC1	.	43	.	/	.
Cn1c(=O)n(C)c2cc(C=NNC(=O)c3ccc(Cl)cc3Cl)ccc21	/	/	.	/	/
COCCN(C)Cc1cn(-c2ccc(F)cc2F)nc1-c1ccccc1C	.	.	.	.	.
COC(=O)c1c(Cl)c2n3ccccc3c(C)c(-c3ccccc3)c-2c1C(=O)OC	.	38	.	.	.
COc1ccc(C=NNC(=O)CCc2c(C)n[nH]c2C)cc1OC	/	/	.	/	/
O=C1C(Cl)=C(N2CCOCC2)C(=O)N1c1ccccc1F	.	.	.	30	.
CC(=O)[C@@H]1[C@@H]2C(=O)N(c3ccc(F)c(Cl)c3)C(=O)[C@@H]2C2c3ccccc3C=CN21 (stereo partly drawn)	/	/	/	.	/
O=C(CCCNC(=O)/C(=C\c1ccc(F)cc1)NC(=O)c1ccccc1)OCc1ccccc1	.	31	.	.	.
COc1ccc(NC(=O)c2ccco2)cn1	.	26	.	.	.
CC(C)(C)n1cnc2cc(NC(=O)c3ccccc3)ccc21	.	23	.	.	.
Cc1cc(/C=N/NC(N)=S)c(C)n1-c1ccc(Br)cc1	.	.	/	42	.
O=[N+]([O-])c1ccc(-n2nnnc2CN2CCOCC2)cc1	.	.	.	.	.
CC1CCCC(NC(=O)COC(=O)c2ccccc2[N+](=O)[O-])C1C (stereo not drawn)	.	.	.	.	.
O=C(CCC(=O)Nc1ccc(F)cc1)NN=Cc1c[nH]c2ccccc12	/	/	.	/	/
O=S(=O)(NCCC1=CCCCC1)c1ccc(Br)cc1	.	.	.	.	.
Cc1ccc(S(=O)(=O)NN=Cc2cccnc2)cc1	/	/	.	/	/
CCc1ccccc1NC(=O)CSc1nnc([C@H](CCSC)NC(=O)OC(C)(C)C)o1	.	.	.	54	.
Cc1c(NC(=O)C(C)OC(=O)c2sc3ccccc3c2Cl)c(=O)n(-c2ccccc2)n1C (stereo not drawn)	.	.	.	.	.
CCOC(=O)C1CCN(S(=O)(=O)c2ccc3c(c2)CCN3C(C)=O)CC1	.	.	.	.	.
Cc1cccc(NC(=O)CSc2nc3sc(C)cc3c(=O)n2C)c1	.	19	/	/	.
